Data: ChEMBL document CHEMBL4118251 (J Med Chem, 2018)

Assays:
Glucagon receptor = Glucagon receptor (Homo sapiens, UniProt P47871); assay: Agonist activity at human glucagon receptor expressed in HEK293 cells assessed as cAMP accumulation after 30 mins by HTRF assay; type: functional, cell-based
[1] = Solubility in pH 4.5 acetate buffer at 10 mg/ml after 2 hrs in presence of 0.5% phenol by UPLC-UV analysis
Cynomolgus monkey [2] = assay: Potency index, ratio of liraglutide dose to compound dose for antiobesity activity in diet-induced obesity cynomolgus monkey model assessed as reduction in body weight administered sc once daily measured every 3 to 4 days during compound dosing; type: functional, Macaca fascicularis
[3] = target: Glucagon-like peptide 1 receptor (Macaca fascicularis, UniProt F8V479); assay: Agonist activity at monkey GLP1R expressed in HEK293 cells assessed as cAMP accumulation after 30 mins by HTRF assay; type: cell-based, Macaca mulatta
[4] = Plasma concentration in diet-induced obesity cynomolgus monkey model at 8 ug/kg, sc for 6 weeks measured 4 hrs post dose on day 43 by LC-MS analysis; type: ADME, organism-based, Macaca fascicularis; settings: 0.008 mg/kg
How it was run: (§1)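 Obese diabetic cynomolgus monkeys were dosed once daily sc with PBS-diluted drug for 6 weeks. On day 43, blood was drawn just before dosing and at 1, 2, 4, 8 and 22 h after, into EDTA-2K tubes. Plasma was separated at 2500 × g for 10 min at 4 °C. The dual agonist was measured by LC-MS after protein precipitation; liraglutide was measured by ELISA.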

[5] = AUC (0 to 22 hrs) in diet-induced obesity cynomolgus monkey model at 8 ug/kg, sc for 6 weeks on day 43 by LC-MS analysis; type: ADME, organism-based, Macaca fascicularis; design: dose 8 ug/kg, time < 22 hr, route subcutaneous; settings: in vivo, 0.008 mg/kg; how it was run: as §1
[6] = Plasma concentration in diet-induced obesity cynomolgus monkey model at 8 ug/kg, sc for 6 weeks measured 8 hrs post dose on day 43 by LC-MS analysis; type: ADME, organism-based, Macaca fascicularis; settings: 0.008 mg/kg; how it was run: as §1
[7] = Plasma concentration in diet-induced obesity cynomolgus monkey model at 8 ug/kg, sc for 6 weeks measured 2 hrs post dose on day 43 by LC-MS analysis; type: ADME, organism-based, Macaca fascicularis; settings: 0.008 mg/kg; how it was run: as §1
[8] = target: T1, Gastric inhibitory polypeptide receptor (Homo sapiens, UniProt P48546); assay: Agonist activity at human GIP receptor expressed in HEK293 cells assessed as cAMP accumulation after 30 mins by HTRF assay; type: functional, cell-based
T1 sequence (P48546 whole entry): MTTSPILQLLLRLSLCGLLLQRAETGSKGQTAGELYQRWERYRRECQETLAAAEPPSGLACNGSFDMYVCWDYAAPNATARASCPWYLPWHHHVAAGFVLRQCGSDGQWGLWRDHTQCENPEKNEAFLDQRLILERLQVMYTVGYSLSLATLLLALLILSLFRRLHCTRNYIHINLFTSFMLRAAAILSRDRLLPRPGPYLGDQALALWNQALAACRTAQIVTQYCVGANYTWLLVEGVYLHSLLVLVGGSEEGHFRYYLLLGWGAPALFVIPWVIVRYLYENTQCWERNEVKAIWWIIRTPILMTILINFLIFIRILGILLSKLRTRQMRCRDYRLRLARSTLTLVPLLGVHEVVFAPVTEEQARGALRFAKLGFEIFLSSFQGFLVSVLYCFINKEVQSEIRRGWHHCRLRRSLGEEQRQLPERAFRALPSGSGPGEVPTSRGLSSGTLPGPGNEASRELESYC

[9] = Solubility in pH 4.5 acetate buffer at 10 mg/ml after 2 hrs in presence of 0.5% phenol by UPLC-UV analysis; type: physicochemical
How it was run: (§2)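 Buffers were 100 mM sodium acetate pH 4.5 or 100 mM sodium phosphate pH 7.4, with or without 0.5% phenol. Solid peptide was dispersed at 10 mg/mL, with content corrected by UPLC-MS and ion chromatography, and gently agitated for 2 h. After centrifugation (15 min, 3000 rcf), the supernatant was diluted 1:10 and quantified by UPLC-UV against a DMSO standard curve.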

[10] = Plasma concentration in diet-induced obesity cynomolgus monkey model at 8 ug/kg, sc for 6 weeks measured 1 hr post dose on day 43 by LC-MS analysis; type: ADME, organism-based, Macaca fascicularis; settings: 0.008 mg/kg; how it was run: as §1
Cynomolgus monkey [11] = assay: Hypoglycemic activity in diet-induced obesity cynomolgus monkey model assessed as plasma HbA1c level at 1.5 ug/kg on day 1 to 3, 3 ug/kg on day 4 to 6, 4.5 ug/kg on day 7 to 9, 6 ug/kg from day 10 to 17 and 8 ug/kg on day 18 to 42 administered sc once daily measured on day 43 post last dose (reference value: 8.7 +/- 0.8%); type: functional, Macaca fascicularis
[12] = Agonist activity at monkey GIP receptor expressed in HEK293 cells assessed as cAMP accumulation after 30 mins by HTRF assay; type: cell-based, Macaca mulatta; settings: Macaca mulatta, HEK293, 0.5 h
How it was run: (§3)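 HEK293 lines stably expressing human or monkey receptor were detached with accutase. Cells were resuspended at 400 000 cells/mL in HBSS/20 mM HEPES/0.1% BSA/2 mM IBMX and exposed to peptide for 30 min at room temperature. cAMP was read by HTRF (665/620 nm) after 1 h lysis.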

[13] = target: Glucagon-like peptide 1 receptor (Homo sapiens, UniProt P43220); assay: Agonist activity at human GLP1R expressed in HEK293 cells assessed as cAMP accumulation after 30 mins by HTRF assay; type: functional, cell-based
[14] = Agonist activity at monkey glucagon receptor expressed in HEK293 cells assessed as cAMP accumulation after 30 mins by HTRF assay; type: cell-based, Macaca mulatta; settings: Macaca mulatta, HEK293, 0.5 h; how it was run: as §3
Homo sapiens = species: Homo sapiens; assay: Selectivity ratio of EC50 for human glucagon receptor expressed in HEK293 cells to EC50 for human GLP1R expressed in HEK293 cells; type: cell-based; how it was run: as §3
[15] = Plasma concentration in diet-induced obesity cynomolgus monkey model at 8 ug/kg, sc for 6 weeks measured 22 hrs post dose on day 43 by LC-MS analysis; type: ADME, organism-based, Macaca fascicularis; settings: 0.008 mg/kg; how it was run: as §1
[16] = Ratio of EC50 for monkey glucagon receptor expressed in HEK293 cells to EC50 for human glucagon receptor expressed in HEK293 cells; type: cell-based; how it was run: as §3
[17] = Solubility in pH 4.5 acetate buffer at 10 mg/ml after 2 hrs by UPLC-UV analysis; type: physicochemical; how it was run: as §2
[18] = Plasma concentration in diet-induced obesity cynomolgus monkey model at 8 ug/kg, sc for 6 weeks measured […] dose on day 43 by LC-MS analysis; type: ADME, organism-based, Macaca fascicularis; settings: 0.008 mg/kg; how it was run: as §1
Cynomolgus monkey [19] = assay: Antiobesity activity in diet-induced obesity cynomolgus monkey model assessed as reduction in body weight at 1.5 ug/kg on day 1 to 3, 3 ug/kg on day 4 to 6, 4.5 ug/kg on day 7 to 9, 6 ug/kg from day 10 to 17 and 8 ug/kg on day 18 to 42 administered sc once daily measured every 3 to 4 days during compound dosing relative to control; type: functional, Macaca fascicularis; design: scale not given: the % may be the effect or the level left
How it was run: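 Obese diabetic cynomolgus monkeys were offered about 680 kcal/day. They were block-randomized into 3 groups by body weight, fasted glucose and %HbA1C. Dosing was once daily sc in PBS vehicle over a 6-week study with ramped doses. Food and water intake were logged daily, and body weight was measured every 3–4 days. Two insulin-requiring vehicle animals were excluded.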

[20] = Solubility in pH 4.5 acetate buffer at 10 mg/ml after 2 hrs by UPLC-UV analysis

Sequence of Glucagon receptor (P47871 whole entry): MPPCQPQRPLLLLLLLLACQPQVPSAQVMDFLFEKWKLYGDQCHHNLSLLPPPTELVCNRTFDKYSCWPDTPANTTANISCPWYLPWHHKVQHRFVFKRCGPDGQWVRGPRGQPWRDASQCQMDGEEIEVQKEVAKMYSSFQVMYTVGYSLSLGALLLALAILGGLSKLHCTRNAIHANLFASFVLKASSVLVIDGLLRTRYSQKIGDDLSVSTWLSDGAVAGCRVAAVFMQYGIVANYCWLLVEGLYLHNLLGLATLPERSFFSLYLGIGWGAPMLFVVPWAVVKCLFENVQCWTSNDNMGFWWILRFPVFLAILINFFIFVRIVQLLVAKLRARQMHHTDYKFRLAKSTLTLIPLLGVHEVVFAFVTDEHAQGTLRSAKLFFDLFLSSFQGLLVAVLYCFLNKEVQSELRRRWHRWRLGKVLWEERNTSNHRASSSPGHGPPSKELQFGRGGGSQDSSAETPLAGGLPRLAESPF
Sequence of Glucagon-like peptide 1 receptor (Homo sapiens, UniProt P43220) (P43220 whole entry): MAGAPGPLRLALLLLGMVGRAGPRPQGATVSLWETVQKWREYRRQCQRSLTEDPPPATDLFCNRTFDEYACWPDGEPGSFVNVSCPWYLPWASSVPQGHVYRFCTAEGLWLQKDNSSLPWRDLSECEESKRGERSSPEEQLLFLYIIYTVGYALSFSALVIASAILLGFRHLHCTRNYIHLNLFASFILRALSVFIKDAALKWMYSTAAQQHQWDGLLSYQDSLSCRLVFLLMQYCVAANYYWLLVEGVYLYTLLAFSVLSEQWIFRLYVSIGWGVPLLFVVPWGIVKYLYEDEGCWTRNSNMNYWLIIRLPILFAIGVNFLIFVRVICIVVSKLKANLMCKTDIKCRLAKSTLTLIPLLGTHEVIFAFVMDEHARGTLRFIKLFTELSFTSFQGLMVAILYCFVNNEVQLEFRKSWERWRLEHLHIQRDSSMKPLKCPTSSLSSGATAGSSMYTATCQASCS
Sequence of Glucagon-like peptide 1 receptor (Macaca fascicularis, UniProt F8V479) (F8V479 whole entry): as the sequence (P43220 whole entry) above, with A4T, M17V, S135N, F143S, S225G, L228V, L260F, W264R, I272V counted along it

EC50 (Glucagon receptor): 0.029 nM
solubility at 2 h [1]: ≥ 10000 µg/mL
EC50 [3]: 0.002 nM
concentration at 4 h [4]: 24.3 ng/mL
AUC at 22 h [5]: 254 ng·h/mL
concentration at 8 h [6]: 12.4 ng/mL
concentration at 2 h [7]: 28 ng/mL
EC50 [8]: 2.03 nM
solubility at 2 h [9]: ≥ 10000 µg/mL
concentration at 1 h [10]: 21.6 ng/mL
EC50 [12]: 2.05 nM
EC50 [13]: 0.0018 nM
EC50 [14]: 0.129 nM
concentration at 22 h [15]: 0.69 ng/mL
solubility at 2 h [17]: ≥ 10000 µg/mL
concentration at 1008 h [18]: 0.66 ng/mL
solubility at 2 h [20]: ≥ 10000 µg/mL
SMILES: CCCCCCCCCCCCCCCCC(=O)[C@H](CCN[C@@H](CCC(=O)NCCCC[C@H](NC(=O)[C@H](CCC(N)=O)NC(=O)[C@H](CCCCN)NC(=O)[C@H](CO)NC(=O)[C@H](CC(C)C)NC(=O)[C@H](CC(=O)O)NC(=O)[C@H](CO)NC(=O)[C@@H](NC(=O)[C@H](Cc1ccccc1)NC(=O)[C@@H](NC(=O)CNC(=O)[C@H](CCC(N)=O)NC(=O)C(C)(C)NC(=O)[C@@H](N)Cc1cnc[nH]1)[C@@H](C)O)[C@@H](C)O)C(=O)N[C@@H](CC(=O)O)C(=O)N[C@@H](CCC(=O)O)C(=O)N[C@@H](CCC(N)=O)C(=O)N[C@@H](CCCNC(=N)N)C(=O)N[C@@H](C)C(=O)N[C@@H](CCCCN)C(=O)N[C@@H](CC(C)C)C(=O)N[C@@H](Cc1ccccc1)C(=O)N[C@H](C(=O)N[C@@H](CCC(=O)O)C(=O)N[C@@H](Cc1c[nH]c2ccccc12)C(=O)N[C@@H](CC(C)C)C(=O)NC(C)(C)C(=O)N[C@@H](C)C(=O)NCC(=O)NCC(=O)N1CCC[C@H]1C(=O)N1CCC[C@H]1C(=O)N[C@@H](CO)C(=O)N[C@@H](C)C(=O)N[C@@H](CCCCN)C(=O)N1CCC[C@H]1C(=O)N1CCC[C@H]1C(=O)N1CCC[C@H]1C(=O)N[C@@H](CCCCN)C(N)=O)[C@@H](C)CC)C(=O)O)C(=O)O
Ratio (Cynomolgus monkey [2]): 5
Activity (Cynomolgus monkey [11]): 7.1%
Ratio EC50 (Homo sapiens): 10 to 15
Ratio EC50 [16]: 4
Activity (Cynomolgus monkey [19]): 6.9%
